The target of test [1] is Histone deacetylase 5 (Homo sapiens) (UniProt Q9UQL6). Put plainly: Inhibition of human recombinant C-terminal His-tagged HDAC5 (656 to 1122 residues) expressed in insect cells at 10 uM preincubated with enzyme followed by acetyl-Lys(trifluoroacetyl)-AMC substrate addition measured after 2 hrs by fluorescence assay relative to control. The procedure, abridged: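 HDAC enzyme in 50 mM Tris-HCl pH 8.0, 137 mM NaCl, 2.7 mM KCl, 1 mM MgCl2 was pre-incubated with compound dosed from DMSO. The reaction was started with the class IIa substrate acetyl-Lys(trifluoroacetyl)-AMC and run 2 h at 30 °C. Developer with trichostatin A stopped it, and fluorescence (Ex/Em 360/460 nm) was read at plateau. Single test concentration 10 µM.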

For test [2], the target named is T1, Protein deacetylase HDAC6 (Homo sapiens) (UniProt Q9UBN7).
T1 sequence (whole entry): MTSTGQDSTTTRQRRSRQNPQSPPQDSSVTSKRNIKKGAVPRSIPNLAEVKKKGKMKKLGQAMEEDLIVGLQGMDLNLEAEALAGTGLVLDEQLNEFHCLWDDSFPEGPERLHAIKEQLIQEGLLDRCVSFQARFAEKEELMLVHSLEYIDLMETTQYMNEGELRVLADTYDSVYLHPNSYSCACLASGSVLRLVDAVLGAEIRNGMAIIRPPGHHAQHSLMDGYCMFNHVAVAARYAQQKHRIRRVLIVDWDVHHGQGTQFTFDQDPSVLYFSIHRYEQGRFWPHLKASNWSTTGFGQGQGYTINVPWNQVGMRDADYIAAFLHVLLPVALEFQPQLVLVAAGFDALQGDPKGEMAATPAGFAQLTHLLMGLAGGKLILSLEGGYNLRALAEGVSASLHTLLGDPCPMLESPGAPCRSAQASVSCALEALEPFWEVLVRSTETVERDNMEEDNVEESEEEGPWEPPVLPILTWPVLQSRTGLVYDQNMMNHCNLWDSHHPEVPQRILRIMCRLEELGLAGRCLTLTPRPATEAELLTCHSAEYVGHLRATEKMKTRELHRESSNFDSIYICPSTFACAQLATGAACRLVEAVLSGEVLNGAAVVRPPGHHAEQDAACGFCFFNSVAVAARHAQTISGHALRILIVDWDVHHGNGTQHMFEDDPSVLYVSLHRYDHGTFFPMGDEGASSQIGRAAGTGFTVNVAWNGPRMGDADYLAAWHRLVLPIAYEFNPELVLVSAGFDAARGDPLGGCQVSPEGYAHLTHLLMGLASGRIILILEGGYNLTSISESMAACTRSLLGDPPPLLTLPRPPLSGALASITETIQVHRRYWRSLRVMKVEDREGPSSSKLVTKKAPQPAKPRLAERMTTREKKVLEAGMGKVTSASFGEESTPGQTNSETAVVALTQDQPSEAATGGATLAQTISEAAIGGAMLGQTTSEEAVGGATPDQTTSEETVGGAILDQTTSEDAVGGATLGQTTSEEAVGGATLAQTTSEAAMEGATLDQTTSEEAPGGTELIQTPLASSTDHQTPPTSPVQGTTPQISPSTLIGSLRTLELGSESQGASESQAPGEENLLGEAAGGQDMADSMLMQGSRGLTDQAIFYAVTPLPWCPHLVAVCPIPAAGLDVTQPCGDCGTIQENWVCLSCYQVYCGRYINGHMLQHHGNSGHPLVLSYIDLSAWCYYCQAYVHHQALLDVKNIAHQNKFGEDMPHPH
Put plainly: Inhibition of HDAC6 in human MOLM14 cells assessed as increase in acetylated tubulin level at 2 times antiproliferative IC50 after 16 to 48 hrs by immunoblot method. The format is cell-based. Conditions: MOLM-14. Put shortly: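 KMS-12-BM or MOLM-14 cells (at least 3x10^6 per condition) treated at about 2x their proliferation IC50 in a time course of 0 to 48 h. Tubastatin (15 μM, 48 h) used as HDAC6 control. Lysates immunoblotted for acetyl-α-tubulin and acetyl-H3 (Lys9/Lys14); re-probed for α-tubulin and H3.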

The target of test [3] is Tyrosine-protein kinase JAK3 (Homo sapiens, UniProt P52333). Put plainly: Inhibition of human JAK3 JH1 catalytic domain (I781 to S1124 residues) expressed in mammalian expression system by KINOMEScan assay.
Test [4] can be described thus: Antiproliferative activity against human MCF7 cells after 72 hrs by MTT assay. Conditions: MCF7, 72 h. The format is functional, cell-based.
Test [5] relates to MOLM-14. Put plainly: Induction of apoptosis in human MOLM14 cells assessed as late apoptotic cells at 3 uM after 48 hrs by Annexin-V FITC/propidium iodide staining based flow cytometry (reference value: 2.1 to 2.2%). The test is classed as functional. Put shortly: (§1)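 MOLM-14 cells treated 48 h at the stated concentrations; doxorubicin as positive control. Stained with Annexin V-FITC and propidium iodide and analysed by flow cytometry (at least 10,000 events). Gated quadrants: Annexin V−/PI− viable, Annexin V+/PI− early apoptotic, Annexin V+/PI+ late apoptotic.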

Test [6] relates to Mast/stem cell growth factor receptor Kit (Homo sapiens), P10721 [V559D,T670I]. Put plainly: Inhibition of human KIT (Y545 to D952 residues) V559D/T670I double mutant expressed in bacterial expression system assessed as residual activity at 100 nM by KINOMEScan assay relative to control. The procedure, abridged:
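Done by DiscoveRx as an ATP-site binding panel covering 97 kinases across the kinome. It measures binding rather than inhibition of phosphate transfer. The compound was tested at 100 nM, and the result is expressed as percent of control binding.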

The target in test [7] is Non-receptor tyrosine-protein kinase TYK2 (Homo sapiens, UniProt P29597). Put plainly: Inhibition of TYK2 (unknown origin) at 0.1 uM preincubated for 20 mins followed by [33P]ATP addition measured after 120 mins by Hotspot assay relative to control. The procedure, abridged: (§2)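 Radiometric HotSpot kinase assay. Buffer: 20 mM HEPES pH 7.5, 10 mM MgCl2, 1 mM EGTA, 0.02% Brij35, 0.02 mg/mL BSA, 0.1 mM Na3VO4, 2 mM DTT, 1% DMSO. Compound added about 20 min before ATP/[33P]ATP (10 μM final). Reactions run 120 min at 25 °C, spotted on P81 filters and washed in phosphoric acid. Activity expressed relative to DMSO after background subtraction. Single-concentration panel at 100 nM in duplicate.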

Test [8] concerns the target Tyrosine-protein kinase JAK3 (Homo sapiens) (UniProt P52333). Put plainly: Inhibition of human JAK3 JH1 catalytic domain (I781 to S1124 residues) expressed in mammalian expression system assessed as residual activity at 100 nM by KINOMEScan assay relative to control. Put shortly: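 DiscoveRx KINOMEscan competition binding against ATP sites in a 97-kinase panel, with compound at 100 nM. Binding reported as % of control.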

Test [9] has as its target Receptor-type tyrosine-protein kinase FLT3 (Homo sapiens) (UniProt P36888). Put plainly: Inhibition of FLT3 (unknown origin) at 0.1 uM preincubated for 20 mins followed by [33P]ATP addition measured after 120 mins by Hotspot assay relative to control. Put shortly: as §2
Test [10] has as its system MOLM-14. Put plainly: Induction of apoptosis in human MOLM14 cells assessed as necrotic cells at 0.75 uM after 48 hrs by Annexin-V FITC/propidium iodide staining based flow cytometry (reference value: 0.1%). The format is functional. The procedure, abridged:
as §1

The values below come from ChEMBL document CHEMBL3877241 (J Med Chem, 2016).

Active and inactive are the calls of the source. The rule behind the calls is not given here.

Receptor-type tyrosine-protein kinase FLT3 (Homo sapiens), sequence (P36888 whole entry): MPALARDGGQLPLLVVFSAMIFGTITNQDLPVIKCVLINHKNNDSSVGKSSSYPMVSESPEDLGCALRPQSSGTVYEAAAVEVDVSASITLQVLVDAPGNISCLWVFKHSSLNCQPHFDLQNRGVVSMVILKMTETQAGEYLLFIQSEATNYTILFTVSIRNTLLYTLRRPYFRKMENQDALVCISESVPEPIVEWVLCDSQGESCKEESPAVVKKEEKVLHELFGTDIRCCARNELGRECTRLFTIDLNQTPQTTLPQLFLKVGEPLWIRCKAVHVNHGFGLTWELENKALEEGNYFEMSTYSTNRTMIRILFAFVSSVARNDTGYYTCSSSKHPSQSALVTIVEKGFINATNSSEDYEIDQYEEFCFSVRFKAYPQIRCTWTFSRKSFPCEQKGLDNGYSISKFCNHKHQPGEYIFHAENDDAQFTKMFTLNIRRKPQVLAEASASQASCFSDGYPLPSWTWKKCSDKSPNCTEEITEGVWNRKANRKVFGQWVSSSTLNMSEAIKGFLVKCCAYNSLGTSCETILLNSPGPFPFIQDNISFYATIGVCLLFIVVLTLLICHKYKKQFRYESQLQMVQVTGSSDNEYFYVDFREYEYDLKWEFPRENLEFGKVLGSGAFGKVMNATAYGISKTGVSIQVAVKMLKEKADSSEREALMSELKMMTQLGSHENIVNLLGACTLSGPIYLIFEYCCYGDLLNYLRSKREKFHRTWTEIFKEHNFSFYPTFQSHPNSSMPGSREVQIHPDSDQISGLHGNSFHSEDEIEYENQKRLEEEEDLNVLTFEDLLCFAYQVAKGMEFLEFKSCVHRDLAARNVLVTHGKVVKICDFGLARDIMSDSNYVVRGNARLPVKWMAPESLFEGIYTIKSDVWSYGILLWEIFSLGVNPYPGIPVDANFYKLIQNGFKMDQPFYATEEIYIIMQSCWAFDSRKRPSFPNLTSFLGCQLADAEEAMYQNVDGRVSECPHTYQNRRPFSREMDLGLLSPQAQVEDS
Histone deacetylase 5 (Homo sapiens), sequence (Q9UQL6 whole entry, the tested form may be a part): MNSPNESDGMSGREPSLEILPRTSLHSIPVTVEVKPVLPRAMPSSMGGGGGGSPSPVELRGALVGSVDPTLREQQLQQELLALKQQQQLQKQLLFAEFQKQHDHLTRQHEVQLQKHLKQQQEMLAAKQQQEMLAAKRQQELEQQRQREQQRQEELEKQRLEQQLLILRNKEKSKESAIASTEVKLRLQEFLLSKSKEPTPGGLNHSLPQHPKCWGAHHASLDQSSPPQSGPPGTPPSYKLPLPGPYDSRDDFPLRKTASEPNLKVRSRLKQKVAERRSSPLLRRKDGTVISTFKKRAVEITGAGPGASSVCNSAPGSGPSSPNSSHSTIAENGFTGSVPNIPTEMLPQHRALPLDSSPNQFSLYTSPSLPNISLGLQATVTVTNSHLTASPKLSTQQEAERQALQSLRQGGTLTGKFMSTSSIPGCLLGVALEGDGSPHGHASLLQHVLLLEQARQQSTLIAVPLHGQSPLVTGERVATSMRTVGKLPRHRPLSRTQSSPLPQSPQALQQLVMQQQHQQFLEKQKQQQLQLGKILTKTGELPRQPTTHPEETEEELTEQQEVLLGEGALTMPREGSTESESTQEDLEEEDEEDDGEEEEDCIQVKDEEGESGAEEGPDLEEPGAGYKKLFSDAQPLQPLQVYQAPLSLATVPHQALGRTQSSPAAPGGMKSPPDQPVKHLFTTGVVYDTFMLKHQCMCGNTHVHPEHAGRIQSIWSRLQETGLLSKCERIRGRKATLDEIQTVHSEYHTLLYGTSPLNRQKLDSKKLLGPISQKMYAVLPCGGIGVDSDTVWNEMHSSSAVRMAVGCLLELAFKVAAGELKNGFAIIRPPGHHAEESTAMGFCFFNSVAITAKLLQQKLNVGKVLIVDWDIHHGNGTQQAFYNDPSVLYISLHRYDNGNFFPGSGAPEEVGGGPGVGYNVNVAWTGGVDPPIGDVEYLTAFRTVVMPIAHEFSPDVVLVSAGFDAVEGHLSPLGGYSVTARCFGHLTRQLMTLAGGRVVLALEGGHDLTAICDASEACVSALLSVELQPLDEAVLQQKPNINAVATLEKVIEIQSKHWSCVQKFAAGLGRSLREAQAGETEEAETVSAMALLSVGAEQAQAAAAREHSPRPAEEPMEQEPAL
Mast/stem cell growth factor receptor Kit (Homo sapiens), P10721 [V559D,T670I], sequence (P10721 whole entry V559D/T670I, the tested form may be a part): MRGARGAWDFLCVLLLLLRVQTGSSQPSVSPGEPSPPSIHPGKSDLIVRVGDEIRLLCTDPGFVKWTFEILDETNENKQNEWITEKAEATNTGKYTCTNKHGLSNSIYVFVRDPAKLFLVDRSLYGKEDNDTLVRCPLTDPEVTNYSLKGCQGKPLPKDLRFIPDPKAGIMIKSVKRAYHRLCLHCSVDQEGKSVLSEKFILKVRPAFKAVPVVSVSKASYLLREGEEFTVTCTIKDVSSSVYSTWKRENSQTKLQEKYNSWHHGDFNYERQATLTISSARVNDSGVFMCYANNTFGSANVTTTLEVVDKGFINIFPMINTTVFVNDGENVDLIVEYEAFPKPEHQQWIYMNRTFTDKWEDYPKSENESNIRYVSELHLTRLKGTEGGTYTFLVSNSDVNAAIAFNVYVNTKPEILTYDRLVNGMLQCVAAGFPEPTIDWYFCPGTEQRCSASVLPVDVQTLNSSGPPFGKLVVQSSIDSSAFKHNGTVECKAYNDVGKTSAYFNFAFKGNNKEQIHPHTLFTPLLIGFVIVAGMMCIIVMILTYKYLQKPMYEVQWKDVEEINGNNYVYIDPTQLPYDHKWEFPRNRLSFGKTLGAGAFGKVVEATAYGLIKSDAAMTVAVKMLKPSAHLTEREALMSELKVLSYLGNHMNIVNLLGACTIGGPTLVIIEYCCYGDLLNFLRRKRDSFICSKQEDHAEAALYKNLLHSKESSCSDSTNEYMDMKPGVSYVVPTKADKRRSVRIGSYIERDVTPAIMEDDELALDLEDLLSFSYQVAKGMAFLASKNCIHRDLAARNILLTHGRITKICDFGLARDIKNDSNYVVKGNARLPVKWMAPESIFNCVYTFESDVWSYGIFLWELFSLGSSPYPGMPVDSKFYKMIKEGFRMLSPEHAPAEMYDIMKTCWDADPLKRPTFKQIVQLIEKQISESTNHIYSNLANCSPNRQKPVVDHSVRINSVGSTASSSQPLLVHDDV
Tyrosine-protein kinase JAK3, sequence (P52333 whole entry, the tested form may be a part): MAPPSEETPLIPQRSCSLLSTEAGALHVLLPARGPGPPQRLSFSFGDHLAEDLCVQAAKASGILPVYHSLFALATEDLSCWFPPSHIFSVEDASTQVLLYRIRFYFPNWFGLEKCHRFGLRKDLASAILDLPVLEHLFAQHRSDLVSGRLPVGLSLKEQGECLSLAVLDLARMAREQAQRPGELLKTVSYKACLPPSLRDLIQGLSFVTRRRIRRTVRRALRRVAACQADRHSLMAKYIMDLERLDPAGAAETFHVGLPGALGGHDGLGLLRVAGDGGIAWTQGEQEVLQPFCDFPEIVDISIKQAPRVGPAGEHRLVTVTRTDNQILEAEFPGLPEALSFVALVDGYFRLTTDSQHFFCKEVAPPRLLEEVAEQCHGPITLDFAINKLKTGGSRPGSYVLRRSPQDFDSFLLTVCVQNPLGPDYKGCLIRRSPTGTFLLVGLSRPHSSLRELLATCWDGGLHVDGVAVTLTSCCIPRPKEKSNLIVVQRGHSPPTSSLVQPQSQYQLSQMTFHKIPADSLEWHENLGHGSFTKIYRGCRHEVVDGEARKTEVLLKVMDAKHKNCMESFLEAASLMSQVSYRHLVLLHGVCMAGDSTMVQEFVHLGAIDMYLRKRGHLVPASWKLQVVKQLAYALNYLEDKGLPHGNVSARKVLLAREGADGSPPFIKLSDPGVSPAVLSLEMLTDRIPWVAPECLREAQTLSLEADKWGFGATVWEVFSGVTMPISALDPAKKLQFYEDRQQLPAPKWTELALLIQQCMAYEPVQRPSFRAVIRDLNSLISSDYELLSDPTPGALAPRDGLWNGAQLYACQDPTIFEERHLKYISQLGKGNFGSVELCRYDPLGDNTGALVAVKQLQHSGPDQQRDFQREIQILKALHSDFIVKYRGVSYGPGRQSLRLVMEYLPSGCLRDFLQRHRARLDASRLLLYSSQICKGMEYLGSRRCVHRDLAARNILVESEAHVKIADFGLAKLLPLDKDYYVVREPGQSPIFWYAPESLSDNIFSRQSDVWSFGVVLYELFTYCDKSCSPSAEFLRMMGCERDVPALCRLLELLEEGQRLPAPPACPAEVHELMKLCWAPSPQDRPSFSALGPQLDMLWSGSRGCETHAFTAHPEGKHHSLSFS
Tyrosine-protein kinase JAK3 (Homo sapiens), sequence (P52333 whole entry, the tested form may be a part): as above

Consider `O=C(CCCCCCOc1ccc2cc1COC/C=C/COCc1cccc(c1)-c1ccnc(n1)N2)NO`, for which the values for the inhibition in [1], in [7] and in test [9] were 16.1%, 56% and 67%, respectively. For the same compound, in test [2], the inhibition entry is “Active”. Further, the half-inhibitory concentration (IC50) is 10 to 1000 nM in test [3] and 1470 nM in [4]. Further, the Activity in the test on MOLM-14 [5] was found to be 34.3%; in [6], 31%; in test [8], 7.9%; with MOLM-14 [10] it was 0%.
